Laboratory results reported in ChEMBL document CHEMBL4402563, “Preclinical Optimization of gp120 Entry Antagonists as anti-HIV-1 Agents with Improved Cytotoxicity and ADME Properties through Rational Design, Synthesis, and Antiviral Evaluation” (J Med Chem, 2020).
In brackets after ≈: the same amount, converted by molar mass.

Columns and labels:
TZM = assay: Cytotoxicity against human TZM-bl cells incubated for 3 days by MTS assay; assay type: cell-based; conditions: 72 h
[1] = Solubility of compound in pH 7.4 PBS buffer at 1 mg incubated for overnight by LC-MS/MS analysis; assay type: physicochemical; conditions: in vitro
In short: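 Aqueous solubility was measured in phosphate buffer at pH 7.4 and reported in mg/mL.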

[2] = Apparent permeability from apical to basolateral side in human Caco2 cells at 5 uM measured for 120 mins by LC-MS/MS analysis; assay type: ADME, cell-based; conditions: caco-2, 2 h
[3] = Apparent permeability from basolateral side to apical side in human Caco2 cells at 5 uM measured for 120 mins by LC-MS/MS analysis; assay type: ADME, cell-based; conditions: caco-2, 2 h
[4] = Apparent permeability from apical to basolateral side in human Caco2 cells at 5 uM preincubated with vals-podar for 30 mins and measured for 120 mins by LC-MS/MS analysis; assay type: ADME, cell-based; conditions: Caco-2, with valspodar (printed as vals-podar; concentration not stated)
In short: (§1)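 Bidirectional Caco-2 transport run with the P-gp inhibitor valspodar at 1 μM. Papp is given as ×10−6 cm/sec for each direction, and the efflux ratio is taken from B-to-A over A-to-B.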

[5] = Apparent permeability from basolateral side to apical side in human Caco2 cells at 5 uM preincubated with vals-podar for 30 mins and measured for 120 mins by LC-MS/MS analysis; assay type: ADME, cell-based; conditions: Caco-2, with valspodar (printed as vals-podar; concentration not stated); in short: as §1
[6] = Metabolic stability in human liver microsomes assessed as parent compound remaining at 3 uM preincubated for 3 mins followed by NADPH addition and measured up to 120 mins by LC-MS/MS analysis; assay type: ADME, Microsome; conditions: read-out: Stability
[7] = Intrinsic clearance in human liver microsomes at 3 uM preincubated for 3 mins followed by NADPH addition and measured up to 120 mins by LC-MS/MS analysis; assay type: ADME, Microsome; conditions: 2 h
[8] = Half life in human liver microsomes at 3 uM preincubated for 3 mins followed by NADPH addition and measured up to 120 mins by LC-MS/MS analysis; assay type: ADME, Microsome; conditions: 2 h
[9] = Protein binding in human plasma at 5 uM measured for 4 hrs by LC-MS/MS analysis; assay type: ADME, cell-free
Cytochrome P450 1A2 = target: T1, Cytochrome P450 1A2 (Homo sapiens, UniProt P05177); assay: Inhibition of CYP1A2 in human liver microsomes using phenacetin as substrate preincubated for 5 mins followed by NADPH addition and measured for 10 to 30 mins by LC-MS/MS analysis; assay type: ADME
T1 sequence (P05177 whole entry): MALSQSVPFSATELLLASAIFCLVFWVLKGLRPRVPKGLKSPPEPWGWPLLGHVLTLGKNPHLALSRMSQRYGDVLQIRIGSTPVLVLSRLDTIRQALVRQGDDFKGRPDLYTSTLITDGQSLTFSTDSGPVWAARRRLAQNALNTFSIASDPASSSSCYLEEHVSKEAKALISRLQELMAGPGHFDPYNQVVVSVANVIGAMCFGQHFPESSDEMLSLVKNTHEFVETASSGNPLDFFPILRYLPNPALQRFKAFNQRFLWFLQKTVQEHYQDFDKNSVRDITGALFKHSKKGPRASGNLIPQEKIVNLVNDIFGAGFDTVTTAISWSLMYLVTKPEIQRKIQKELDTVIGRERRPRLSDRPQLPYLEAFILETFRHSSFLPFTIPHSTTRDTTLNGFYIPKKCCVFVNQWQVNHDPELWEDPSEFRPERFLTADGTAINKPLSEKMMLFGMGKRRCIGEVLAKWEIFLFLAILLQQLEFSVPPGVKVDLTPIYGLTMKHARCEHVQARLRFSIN
In short: (§2)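 Inhibition was screened in a panel of eight CYP450 isoforms, with test concentrations escalated up to 100 μM.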

Cytochrome P450 2B6 = target: T2, Cytochrome P450 2B6 (Homo sapiens, UniProt P20813); assay: Inhibition of CYP2B6 in human liver microsomes using bupropion as substrate preincubated for 5 mins followed by NADPH addition and measured for 10 to 30 mins by LC-MS/MS analysis; assay type: ADME; in short: as §2
T2 sequence (P20813 whole entry): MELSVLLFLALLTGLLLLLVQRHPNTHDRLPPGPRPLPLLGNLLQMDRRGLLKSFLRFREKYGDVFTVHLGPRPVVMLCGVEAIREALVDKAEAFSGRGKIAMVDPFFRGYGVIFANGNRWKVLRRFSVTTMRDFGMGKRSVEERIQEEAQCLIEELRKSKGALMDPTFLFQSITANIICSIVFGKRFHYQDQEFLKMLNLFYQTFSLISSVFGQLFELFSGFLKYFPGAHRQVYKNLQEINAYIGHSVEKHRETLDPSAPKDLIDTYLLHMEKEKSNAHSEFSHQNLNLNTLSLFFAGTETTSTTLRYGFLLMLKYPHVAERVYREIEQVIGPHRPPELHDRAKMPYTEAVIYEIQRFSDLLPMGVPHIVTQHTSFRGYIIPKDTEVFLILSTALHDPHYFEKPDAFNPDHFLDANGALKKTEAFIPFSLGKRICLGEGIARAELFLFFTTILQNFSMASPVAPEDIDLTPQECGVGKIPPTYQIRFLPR

Cytochrome P450 2C8 = target: T3, Cytochrome P450 2C8 (Homo sapiens, UniProt P10632); assay: Inhibition of CYP2C8 in human liver microsomes using amodiaquine as substrate preincubated for 5 mins followed by NADPH addition and measured for 10 to 30 mins by LC-MS/MS analysis; assay type: ADME; in short: as §2
T3 sequence (P10632 whole entry): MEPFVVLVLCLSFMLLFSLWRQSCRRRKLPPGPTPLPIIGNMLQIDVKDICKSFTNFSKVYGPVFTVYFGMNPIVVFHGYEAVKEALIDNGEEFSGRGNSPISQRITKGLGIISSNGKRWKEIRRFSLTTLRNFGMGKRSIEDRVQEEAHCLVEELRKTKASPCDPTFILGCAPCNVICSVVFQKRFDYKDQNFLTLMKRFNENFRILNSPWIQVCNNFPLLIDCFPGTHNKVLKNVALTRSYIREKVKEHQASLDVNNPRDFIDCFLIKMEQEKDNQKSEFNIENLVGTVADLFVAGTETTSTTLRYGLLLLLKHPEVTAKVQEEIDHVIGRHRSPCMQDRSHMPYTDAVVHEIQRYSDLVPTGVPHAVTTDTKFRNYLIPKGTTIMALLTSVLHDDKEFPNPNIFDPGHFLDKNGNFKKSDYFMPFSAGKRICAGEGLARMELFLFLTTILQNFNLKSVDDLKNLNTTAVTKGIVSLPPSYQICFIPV

Cytochrome P450 2C9 = Cytochrome P450 2C9 (Homo sapiens, UniProt P11712); assay: Inhibition of CYP2C9 in human liver microsomes using diclofenac as substrate preincubated for 5 mins followed by NADPH addition and measured for 10 to 30 mins by LC-MS/MS analysis; assay type: ADME; in short: as §2
Cytochrome P450 2C19 = Cytochrome P450 2C19 (Homo sapiens, UniProt P33261); assay: Inhibition of CYP2C19 in human liver microsomes using S-mephenytoin as substrate preincubated for 5 mins followed by NADPH addition and measured for 10 to 30 mins by LC-MS/MS analysis; assay type: ADME; in short: as §2
Cytochrome P450 2D6 = Cytochrome P450 2D6 (Homo sapiens, UniProt P10635); assay: Inhibition of CYP2D6 in human liver microsomes using bufuralol as substrate preincubated for 5 mins followed by NADPH addition and measured for 10 to 30 mins by LC-MS/MS analysis; assay type: ADME; in short: as §2
CYP3A [10] = target: T4, CYP3A (Homo sapiens, UniProt P08684+P20815+P24462+Q9HB55); assay: Inhibition of CYP3A in human liver microsomes using testosterone as substrate preincubated for 5 mins followed by NADPH addition and measured for 10 to 30 mins by LC-MS/MS analysis; assay type: ADME; conditions: probe testosterone; in short: as §2
CYP3A [11] = target: T4, CYP3A; assay: Inhibition of CYP3A in human liver microsomes using midazolam as substrate preincubated for 5 mins followed by NADPH addition and measured for 10 to 30 mins by LC-MS/MS analysis; assay type: ADME; conditions: probe midazolam; in short: as §2
[12] = Cytotoxicity against dog Cf2Th-CCR5 cells infected with CD4-dependent pseudovirus HIV1 ADA incubated for 48 hrs by MTS assay

Sequence of Cytochrome P450 2C9 (P11712 whole entry): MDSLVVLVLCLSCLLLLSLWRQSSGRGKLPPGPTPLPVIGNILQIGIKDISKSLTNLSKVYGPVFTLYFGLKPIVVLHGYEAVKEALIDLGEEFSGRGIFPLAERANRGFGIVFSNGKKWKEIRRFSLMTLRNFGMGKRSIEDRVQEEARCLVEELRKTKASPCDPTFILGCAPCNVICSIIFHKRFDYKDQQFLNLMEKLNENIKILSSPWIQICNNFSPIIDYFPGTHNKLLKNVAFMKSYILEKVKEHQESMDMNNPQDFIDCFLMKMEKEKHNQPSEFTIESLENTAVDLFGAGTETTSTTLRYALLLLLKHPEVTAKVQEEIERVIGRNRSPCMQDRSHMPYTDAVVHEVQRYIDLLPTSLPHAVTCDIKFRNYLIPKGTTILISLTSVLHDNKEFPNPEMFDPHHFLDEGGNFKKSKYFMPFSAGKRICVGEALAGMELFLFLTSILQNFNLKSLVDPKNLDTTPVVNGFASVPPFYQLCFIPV
Sequence of Cytochrome P450 2D6 (P10635 whole entry): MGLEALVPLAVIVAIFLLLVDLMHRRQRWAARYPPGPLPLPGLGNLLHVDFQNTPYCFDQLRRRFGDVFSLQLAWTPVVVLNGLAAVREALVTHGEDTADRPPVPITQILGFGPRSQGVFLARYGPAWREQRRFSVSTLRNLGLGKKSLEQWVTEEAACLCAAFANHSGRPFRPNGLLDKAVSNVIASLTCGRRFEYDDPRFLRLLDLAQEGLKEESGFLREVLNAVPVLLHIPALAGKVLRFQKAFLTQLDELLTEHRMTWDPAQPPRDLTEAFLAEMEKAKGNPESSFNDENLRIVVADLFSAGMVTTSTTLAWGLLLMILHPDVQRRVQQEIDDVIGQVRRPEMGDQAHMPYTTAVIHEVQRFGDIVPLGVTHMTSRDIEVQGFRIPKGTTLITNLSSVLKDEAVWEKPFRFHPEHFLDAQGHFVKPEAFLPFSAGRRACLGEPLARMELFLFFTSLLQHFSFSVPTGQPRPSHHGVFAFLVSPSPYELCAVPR
Sequence of Cytochrome P450 2C19 (P33261 whole entry): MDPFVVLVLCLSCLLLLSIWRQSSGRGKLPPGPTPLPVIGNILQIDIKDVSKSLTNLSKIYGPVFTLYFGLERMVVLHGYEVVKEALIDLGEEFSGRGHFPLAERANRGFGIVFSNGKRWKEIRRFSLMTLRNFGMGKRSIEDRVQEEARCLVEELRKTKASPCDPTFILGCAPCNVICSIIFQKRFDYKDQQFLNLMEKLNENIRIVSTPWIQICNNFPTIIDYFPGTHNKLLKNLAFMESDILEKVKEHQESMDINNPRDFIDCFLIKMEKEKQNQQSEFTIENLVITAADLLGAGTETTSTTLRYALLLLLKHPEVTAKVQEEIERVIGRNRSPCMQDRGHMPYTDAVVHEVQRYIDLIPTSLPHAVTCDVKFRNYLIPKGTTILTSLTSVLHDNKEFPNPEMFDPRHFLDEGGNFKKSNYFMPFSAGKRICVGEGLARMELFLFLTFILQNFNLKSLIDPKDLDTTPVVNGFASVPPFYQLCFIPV

## Cc1cc(-c2ccc(C(F)(F)F)cn2)[nH]c1C(=O)N[C@@H](CN)c1ncc(CO)s1
TZM
  CC50: 109 µM
[1]
  solubility: 734 µg/mL (≈ 1730 µM)
[2]
  Papp: 6.51 ×10⁻⁶ cm/s
[3]
  Papp: 20.3 ×10⁻⁶ cm/s
[4]
  Papp A→B at 2 h, 5 µM: 14 ×10⁻⁶ cm/s
[5]
  Papp B→A at 2 h, 5 µM: 10.5 ×10⁻⁶ cm/s
[6]
  remaining at 2 h, 3 µM: 93.5%
[7]
  CLH: < 11.6 µL/min/mg
[8]
  t1/2: > 2 h
[9]
  PPB: 99.2%
Cytochrome P450 1A2
  IC50: 70.1 µM
Cytochrome P450 2B6
  IC50: 85.4 µM
Cytochrome P450 2C8
  IC50: > 100 µM
Cytochrome P450 2C9
  IC50: > 100 µM
Cytochrome P450 2C19
  IC50: > 100 µM
Cytochrome P450 2D6
  IC50: > 100 µM
CYP3A [10]
  IC50: > 62.2 µM
CYP3A [11]
  IC50: > 100 µM
[12]
  Activity: Non-Toxic
